Hits are enriched below; roughly 2.1% of the tested compounds scored in any of these assays.
VIM-2 inhibitor: inhibitors of Pseudomonas aeruginosa VIM-2 metallo-beta-lactamase; hit rate 0.89% among 290,000; AID 1527; purified VIM-2, nitrocefin hydrolysis, epi-absorbance fluorescence; inhibition, % at 5.6 µM;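 active = inhibition above the mean of all tested compounds plus 3 SD, cutoff set per screening run, cut at about 7.5% in these data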;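 also: red hydrolysis product quenches plate fluorescence so inhibitors raise well fluorescence; 0% = enzyme with DMSO and 100% = DMSO without enzyme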
MsrA inh: inhibits bovine methionine sulfoxide reductase A. inhibition, % at 15.5 µM. purified bovine MsrA, absorbance read-out. hit rate 0.75% among 360,000. AID 651718; in the data active = inhibition above about 4.5%;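 also: 0% = vehicle wells with enzyme and 100% = reference inhibitor wells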
IMP-1 inh-1: inhibitors of Pseudomonas aeruginosa IMP-1 metallo-beta-lactamase | inhibition, % at 5.6 µM | hit rate 0.45% among 290,000 | AID 1556 | purified IMP-1, nitrocefin hydrolysis, epi-absorbance fluorescence;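 active = inhibition above the mean plus 3 SD of all compounds in the same screening run, cut at about 4.5% in these data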;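 also: 0% = IMP-1 with DMSO and 100% = DMSO wells lacking enzyme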
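Test system: recombinant IMP-1 enzyme, purified / Medium: HEPES buffer pH 7.1 with ZnSO4 and Brij 35 / Doses: single dose, 5.6 µM / Times: 25 °C, 15 min preincubation, 25 min reaction / Detection: Epi-absorbance via hydrolysed-nitrocefin quenching of white-plate fluorescence, 480/530 nm, EDTA stop / Evaluation: percent inhibition from optical density relative to buffer-blank wells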
PKA-R2B activ: activates the human PKA-R2B holoenzyme complex; PKA-R2B holoenzyme dissociation, Cy5-IP20 fluorescence polarization; R2B truncated from residue 108, S112A mutant; 0% DMSO only, 100% 113 µM cGMP; activation, % at 11.4 µM; hit rate 0.079% among 340,000; AID 504700;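 active = activation above a cutoff set at the mean over all compounds plus 3 SD, cut at about 18% in these data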;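 also: higher means more holoenzyme dissociation and a rise in polarization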
Target sequence (P31323 whole entry, looked up, other chains not shown, the tested form may be a part): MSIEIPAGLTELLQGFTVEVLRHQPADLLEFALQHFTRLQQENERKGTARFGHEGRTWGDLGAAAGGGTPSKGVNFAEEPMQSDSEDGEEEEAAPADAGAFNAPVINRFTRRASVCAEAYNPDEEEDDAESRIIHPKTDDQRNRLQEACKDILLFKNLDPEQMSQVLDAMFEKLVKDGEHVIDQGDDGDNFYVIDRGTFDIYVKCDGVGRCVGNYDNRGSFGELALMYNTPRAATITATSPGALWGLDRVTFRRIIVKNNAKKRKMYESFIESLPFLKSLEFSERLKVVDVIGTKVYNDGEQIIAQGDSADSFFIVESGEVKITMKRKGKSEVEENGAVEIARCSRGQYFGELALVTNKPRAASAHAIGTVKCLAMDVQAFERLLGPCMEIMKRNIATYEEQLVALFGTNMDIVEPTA
PKA-R1A act: activates the PKA-R1A holoenzyme complex. PKA-R1A dissociation, Cy5-IP20 fluorescence polarization; scaled: DMSO 0%, 113 µM cGMP 100%. activation, % at 11.4 µM. hit rate 0.083% among 340,000. AID 504707;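 active = percent activation above the mean of all tested compounds plus 3 SD, cut at about 19% in these data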;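 also: higher means more PKAc released from R1A so a rise in polarization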
MsrA act: activators of bovine methionine sulfoxide reductase A; purified bovine MsrA, absorbance read-out; activation, % at 10.6 µM; hit rate 0.3% among 360,000; in the data active = activation above about 7.5%;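 also: 0% = vehicle and 100% = reference activator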
IMP-1 inh-2: blocks IMP-1 metallo-beta-lactamase in VIM-2 selectivity screen; shares compounds with VIM-2 inhibitor; purified IMP-1, nitrocefin hydrolysis, epi-absorbance fluorescence; inhibition, % at 5.6 µM; 1,300 tested, under 10 active; AID 1856; call rule not given here;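 also: 0% = enzyme with vehicle and 100% = vehicle without enzyme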
VIM-2 FRET ctr: counter-screen for VIM-2 inhibitors: epi-absorbance artifacts via FRET | shares compounds with VIM-2 inhibitor | purified VIM-2, CCF2 FRET substrate hydrolysis | inhibition, % at 5.6 µM | hit rate 23% among 1,300;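 active = inhibition above the mean of all tested compounds plus 3 SD, cut at about 19% in these data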;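 also: 0% = VIM-2 plus DMSO and 100% = no enzyme wells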
TEM-1 inh: TEM-1 inhibition, counter-screen for VIM-2 inhibitors; shares compounds with VIM-2 inhibitor; Purified TEM-1, nitrocefin hydrolysis, epi-absorbance fluorescence; inhibition, % at 5.6 µM; hit rate 3% among 1,300; AID 1866;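 active = inhibition above that campaign's mean inhibition plus 3 SD, cut at about 0.46% in these data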;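 also: 0% = TEM-1 with DMSO and 100% = TEM-1 with 100 µM potassium clavulanate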
VIM-2 confirm 2: confirmation of P. aeruginosa VIM-2 metallo-beta-lactamase inhibitors; shares compounds with VIM-2 inhibitor; purified VIM-2, nitrocefin hydrolysis, epi-absorbance; inhibition, % at 5.6 µM; hit rate 96% among 1,300;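 active = inhibition of the VIM-2 beta-lactamase enzyme above about 11% from the earlier first-round screen, limit read from the data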;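 also: 0% = VIM-2 with DMSO and 100% = buffer wells without enzyme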
Active calls of the source: *.

What do the screens show for `CN1CCN(CCNC(=O)c2cc3c(=O)n(C)c4ccccc4c3n2C)CC1`?
VIM-2 inhibitor: 21*; MsrA inh: -1; IMP-1 inh-1: 2; PKA-R2B activ: -9; PKA-R1A act: -5; MsrA act: -5; IMP-1 inh-2: -2; VIM-2 FRET ctr: 5; TEM-1 inh: -5; VIM-2 confirm 2: 33*

Results for CCOC(=O)CSc1nc(-c2ccccn2)ncc1OC ?
VIM-2 inhibitor: 17*; MsrA inh: 1; IMP-1 inh-1: -5; PKA-R2B activ: -18; PKA-R1A act: -11; MsrA act: -3; IMP-1 inh-2: -4; VIM-2 FRET ctr: -25; TEM-1 inh: -4; VIM-2 confirm 2: 25*

Results for CCN(CC)S(=O)(=O)c1ccc2c(c1)nc(SCC(=O)NCC1CCCO1)n2CC (stereo unspecified) ?
MsrA inh: 2; PKA-R2B activ: -1; PKA-R1A act: -11; MsrA act: -4

Results for CCOc1c(C#N)c(C#N)c2nc(C)cc(C)n12 ?
VIM-2 inhibitor: 3; MsrA inh: 2; IMP-1 inh-1: -1; PKA-R2B activ: 2; PKA-R1A act: 1; MsrA act: -5

How did Cc1ccc2c(c1)c1nc3ccccc3nc1n2C do in these assays?
VIM-2 inhibitor: 14*; MsrA inh: 1; IMP-1 inh-1: 1; PKA-R2B activ: -1; PKA-R1A act: 0; MsrA act: -2; IMP-1 inh-2: -1; VIM-2 FRET ctr: 1; TEM-1 inh: -4; VIM-2 confirm 2: 16*

What do the screens show for `CCN(CC)c1ccc(/C=N/N(c2ccccc2)c2ccccc2)c(O)c1`?
VIM-2 inhibitor: -2; MsrA inh: -1; IMP-1 inh-1: -3; PKA-R2B activ: -1; PKA-R1A act: -3; MsrA act: -1

How did CCN(CC)CCNc1ccc(CO)c2sc3ccccc3c(=O)c12 do in these assays?
VIM-2 inhibitor: 24*; MsrA inh: 3; IMP-1 inh-1: -3; PKA-R2B activ: 12; PKA-R1A act: 4; MsrA act: -2; IMP-1 inh-2: 1; VIM-2 FRET ctr: -1; TEM-1 inh: -8; VIM-2 confirm 2: 35*

How did CC(=C/C(=O)O)/C=C/c1ccc([N+](=O)[O-])cc1 do in these assays?
VIM-2 inhibitor: 14*; MsrA inh: 4; IMP-1 inh-1: -3; PKA-R2B activ: -4; PKA-R1A act: 4; MsrA act: -4; IMP-1 inh-2: -3; VIM-2 FRET ctr: 0; TEM-1 inh: -5; VIM-2 confirm 2: 7

Results for COC(=O)c1c(NC(=O)c2ccc(S(=O)(=O)N3CCOCC3)cc2)sc2c1CCN(C)C2 ?
VIM-2 inhibitor: 78*; MsrA inh: 2; IMP-1 inh-1: -1; IMP-1 inh-2: -2; VIM-2 FRET ctr: -1; TEM-1 inh: -7; VIM-2 confirm 2: 85*

How did Cn1cc(Cl)c(-c2n[nH]c(=S)n2C2CCCCC2)n1 do in these assays?
VIM-2 inhibitor: 42*; MsrA inh: 0; IMP-1 inh-1: 0; PKA-R2B activ: -6; PKA-R1A act: -3; MsrA act: 2; IMP-1 inh-2: -3; VIM-2 FRET ctr: 60*; TEM-1 inh: -8; VIM-2 confirm 2: 43*

How did Cc1cccc(C2c3[nH]c4ccccc4c3CCN2C(=O)c2cc(CC(C)C)nc(C)n2)n1 (stereo unspecified) do in these assays?
VIM-2 inhibitor: -2; MsrA inh: -1; IMP-1 inh-1: -4; PKA-R2B activ: -8; PKA-R1A act: 2; MsrA act: -1

Results for CC(=O)Nc1ccc(NC(=O)C(C)Sc2nnc(C3CC3)n2-c2ccccc2)cc1 (stereo unspecified) ?
MsrA inh: 0; PKA-R2B activ: -10; PKA-R1A act: -7; MsrA act: -1

Results for CCc1ccccc1NC(=O)Cn1cccc1C1=NC(c2ccccc2)CO1 (stereo unspecified) ?
VIM-2 inhibitor: -1; MsrA inh: 0; IMP-1 inh-1: -2; PKA-R2B activ: -9; PKA-R1A act: 0; MsrA act: -4

Assay outcomes: PubChem BioAssay, The Scripps Research Institute Molecular Screening Center
